Consider four molecules from ChEMBL document CHEMBL1141851, “Two bioactive pentacyclic triterpene esters from the root bark of Hibiscus syriacus” (J Nat Prod, 1999).

The subject of one assay is Liver microsomes. The assay can be described thus: Antioxidant activity in rat liver microsomes assessed as inhibition of lipid peroxidation by TBARS assay. It counts as functional, Microsome. In a few lines:
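Rat liver microsomal suspension ([…]) mixed with 0.2 mM ascorbic acid. Peroxidation was started by adding 100 µM FeSO4·7H2O. Thiobarbituric acid reactive products were read at 532 nm to measure inhibition of lipid peroxidation. The method was adapted with minor modification from an earlier one.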
For orientation: Liver microsomes are a subcellular fraction often used to study metabolism.

For another assay, the system named is UACC-62. The assay can be described thus: Cytotoxicity against human UACC-62 cells. It counts as functional. Particulars: read-out: ED50 (the source's name).
A further assay deals with MCF7. Description: Cytotoxicity against human MCF7 cells. It counts as functional. As to conditions: read-out: ED50 (the source's name).
Another assay deals with NCI-H23. Description: Cytotoxicity against human NCI-H23 cells. It counts as functional. Particulars: read-out: ED50 (the source's name).
A further assay has as its system ACHN. Description: Cytotoxicity against human ACHN cells. It counts as functional. Particulars: read-out: ED50 (the source's name).
A further assay has as its system UO-31. Description: Cytotoxicity against human UO-31 cells. It counts as functional. As to conditions: read-out: ED50 (the source's name).
The next assay concerns PC-3. Description: Cytotoxicity against human PC-3 cells. Particulars: read-out: ED50 (the source's name). It counts as functional.
For the next assay, the system named is SW-620. The assay can be described thus: Cytotoxicity against human SW620 cells. It counts as functional. Particulars: read-out: ED50 (the source's name).
The next assay relates to HCT-15. Description: Cytotoxicity against human HCT-15 cells. It counts as functional. Particulars: read-out: ED50 (the source's name).
A further assay relates to SF-539. The assay can be described thus: Cytotoxicity against human SF-539 cells. As to conditions: read-out: ED50 (the source's name). It counts as functional.

≈ marks a conversion by molar mass, not a printed value.

As usually defined, the IC50 is the concentration needed to halve the response being measured. Regarding `CC1(C)CC[C@]2(CO)CC[C@]3(C)C(=CC[C@@H]4[C@@]5(C)CC[C@H](O)[C@@](C)(COC(=O)/C=C/c6ccc(O)c(O)c6)[C@@H]5CC[C@]43C)[C@@H]2C1`, the IC50 with Liver microsomes came out at 2.3 µg/mL (≈ 3.7 µM). Also, the EC50 in the assay on UACC-62 came to 3.9 µg/mL (≈ 6.28 µM); with MCF7, 2.2 µg/mL (≈ 3.54 µM); in the assay on NCI-H23, 2.8 µg/mL (≈ 4.51 µM); with ACHN it was 1.2 µg/mL (≈ 1.93 µM); with UO-31, 2 µg/mL (≈ 3.22 µM); with PC-3, 1.6 µg/mL (≈ 2.58 µM). The values for the EC50 with SW-620, in the assay on HCT-15 and in the assay with SF-539 were 1.1 µg/mL (≈ 1.77 µM), 0.8 µg/mL (≈ 1.29 µM) and 1.4 µg/mL (≈ 2.25 µM), respectively.

Take `COc1cccc2c1C(=O)c1c(O)c3c(c(O)c1C2=O)C[C@@](O)(C(=O)CO)C[C@@H]3O[C@H]1C[C@H](N)[C@H](O)[C@H](C)O1` [DOXORUBICIN]: the EC50 in the assay with UACC-62 came out at 0.2 µg/mL (≈ 0.368 µM); with MCF7 it was 0.1 µg/mL (≈ 0.184 µM); in the assay on NCI-H23, 0.1 µg/mL (≈ 0.184 µM); in the assay on ACHN, 0.3 µg/mL (≈ 0.552 µM); in the assay on PC-3 it was 0.4 µg/mL (≈ 0.736 µM); with SW-620, 0.1 µg/mL (≈ 0.184 µM). The EC50 in the assay on HCT-15 worked out at 0.6 µg/mL (≈ 1.1 µM); in the assay on SF-539 it was 0.2 µg/mL (≈ 0.368 µM).

Regarding `CC1(C)CC[C@]2(CO)CC[C@]3(C)C(=CC[C@@H]4[C@@]5(C)CC[C@H](OC(=O)/C=C/c6ccc(O)c(O)c6)[C@@](C)(CO)[C@@H]5CC[C@]43C)[C@@H]2C1`, the half-maximal inhibitory concentration (IC50) in the assay on Liver microsomes worked out at 1.1 µg/mL (≈ 1.77 µM). The EC50 in the assay on UACC-62 turned out to be 2.3 µg/mL (≈ 3.7 µM); in the assay on MCF7, 1.8 µg/mL (≈ 2.9 µM); with NCI-H23 it was 1.7 µg/mL (≈ 2.74 µM); in the assay with ACHN, 2.1 µg/mL (≈ 3.38 µM); in the assay on UO-31 it was 1.7 µg/mL (≈ 2.74 µM); in the assay with PC-3, 2.2 µg/mL (≈ 3.54 µM). For the same molecule, the EC50 was found to be 1 µg/mL (≈ 1.61 µM) in the assay with SW-620, 1.3 µg/mL (≈ 2.09 µM) with HCT-15 and 2 µg/mL (≈ 3.22 µM) in the assay on SF-539.

As to VITAMIN E, the IC50 in the assay with Liver microsomes stood at 1.6 µg/mL.
